Measurements collected from several papers.
Target: High affinity nerve growth factor receptor (NTRK1, Homo sapiens, UniProt P04629)

SMILES | observed | method | tested at | remaining binding [%]
CCN1CCN(Cc2ccc(C(=O)Nc3ccc(C)c(Oc4ccc5c(c4)CC(=O)N5)c3)cc2C(F)(F)F)CC1 | binding | competition with immobilised ligand | 1 µM | 100
Cc1nc(N2CC[C@@H](O)C2)ncc1-c1cc(C(F)(F)F)cc2[nH]ncc12 | cell-free assay | competition with immobilised ligand | 1 µM | 56
O=C(Nc1c[nH]nc1C(=O)NC1CCNCC1)c1cc(F)cc(F)c1 | binding | competition with immobilised ligand | 1 µM | 100
N#CC1(c2ccccn2)CCN(Cc2cc(C(=O)N3CCCC3)c(=O)n3ccccc23)CC1 | cell-free assay | competition with immobilised ligand | 1 µM | 100
CNC(=O)[C@@H]1CC[C@@H](n2c(-c3ccc4cnccc4c3)nc3ccc(C(=O)NCc4cccc(C(N)=O)c4)cc32)C1 | binding | competition with immobilised ligand | 1 µM | 92
Cc1nccc(COC(=O)N2C[C@@H]3[C@@H](CNC(=O)c4ccc5[nH]nnc5c4)[C@@H]3C2)n1 | cell-free assay | competition with immobilised ligand | 1 µM | 94
O=C(NCCCN1CCOCC1)c1ccc(Nc2ncc(Cl)c(-c3ccc(Cl)s3)n2)cc1 | binding | competition with immobilised ligand | 1 µM | 17
C[C@@H]1CCN(c2nccc(-c3cnn4ncccc34)n2)C1 | binding | – | 1 µM | 61
NS(=O)(=O)c1cc(NC(=O)Cc2ccccc2)ccc1Oc1cccc(Cl)c1 | cell-free assay | competition with immobilised ligand | 1 µM | 73
Cc1cnn2ncc(-c3ccnc(N(C)C)n3)c2c1 | binding | – | 1 µM | 80
Cc1cnc(Nc2ccc(C(=O)N3CCC(N4CCCC4)CC3)cc2)nc1-c1cc2ccccc2s1 | binding | competition with immobilised ligand | 1 µM | 0.3
CN1CCN(c2ccc(Nc3nccc(-c4ccccc4)n3)cc2C(F)(F)F)CC1 | binding | – | 10 µM | 9.2
N[C@@H]1CCN(c2nccc(-c3cnn4ncccc34)n2)C1 | binding | – | 1 µM | 93
Cn1cc(Cl)c2c(Oc3c(F)cc(Nc4cc(Cl)nc(N)n4)cc3F)ccnc21 | cell-free assay | competition with immobilised ligand | 0.1 µM | 74
N#Cc1ccccc1CSc1nnc2c(n1)[nH]c1ccccc12 | binding | competition with immobilised ligand | 10 µM | 98
CN(C)c1nccc(-c2cnn3ncccc23)n1 | binding | – | 1 µM | 68
